Entries after “also recorded” stand apart in the source; their conditions may differ.
Columns and labels:
[1] = test system: Sprague-Dawley rats; experiment: Conditioned taste aversion test; format: in vivo, rat
[2] = test system: Sprague-Dawley rats; experiment: MCH-induced food intake in satiated rats; format: in vivo, rat; settings: 2 nmole i.c.v.
Method in brief: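 Cannulated male Sprague-Dawley rats were kept in wire-bottom cages >3 weeks and screened by drinking >5 ml/1 h after 50 ng angiotensin II. Satiated rats got 10 μl i.c.v. over 2 min at 7–8 a.m.: aCSF, MCH 2 nmole, or MCH plus test compound (1 or 5 nmole). Vehicles were DMSO-matched (up to 5% v/v). Food came 10 min later; cumulative intake over 4 h; ANOVA/Bonferroni.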

[3] = target: MCH2R (Homo sapiens, UniProt Q969V1); experiment: Selectivity FLIPR activity assay; format: cell-based
Method in brief: (§1)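 Calcium FLIPR format: receptor-expressing cells were loaded 1 h at 37°C with fluo-4 in Hanks' balanced salt solution plus 20 mM HEPES (pH 7.4). Receptor activation was then measured as intracellular Ca2+ fluorescence in the presence of increasing test compound concentrations. The top concentration reported was 10 uM.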

[4] = target: Muscarinic M2 (Homo sapiens, UniProt P08172); experiment: Radioligand displacement; format: binding
Muscarinic M2, sequence (P08172 whole entry): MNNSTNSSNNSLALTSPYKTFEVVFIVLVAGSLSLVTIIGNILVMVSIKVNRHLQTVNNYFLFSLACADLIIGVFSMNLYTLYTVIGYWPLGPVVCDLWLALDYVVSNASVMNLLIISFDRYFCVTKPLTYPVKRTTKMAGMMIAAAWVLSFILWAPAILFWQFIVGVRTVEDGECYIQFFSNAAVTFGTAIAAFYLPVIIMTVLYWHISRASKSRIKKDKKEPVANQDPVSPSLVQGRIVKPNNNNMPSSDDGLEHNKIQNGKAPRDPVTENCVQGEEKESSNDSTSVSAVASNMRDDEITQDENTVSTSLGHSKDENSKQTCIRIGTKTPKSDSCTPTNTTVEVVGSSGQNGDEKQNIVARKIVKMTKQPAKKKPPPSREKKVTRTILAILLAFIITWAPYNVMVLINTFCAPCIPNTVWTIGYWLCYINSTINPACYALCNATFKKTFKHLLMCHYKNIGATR

[5] = target: Adenosine A1 (Homo sapiens, UniProt P30542); experiment: Radioligand displacement; format: binding
[6] = target: Orexin 1R (Homo sapiens, UniProt O43613); experiment: Selectivity FLIPR activity assay; format: cell-based
Orexin 1R, sequence (O43613 whole entry): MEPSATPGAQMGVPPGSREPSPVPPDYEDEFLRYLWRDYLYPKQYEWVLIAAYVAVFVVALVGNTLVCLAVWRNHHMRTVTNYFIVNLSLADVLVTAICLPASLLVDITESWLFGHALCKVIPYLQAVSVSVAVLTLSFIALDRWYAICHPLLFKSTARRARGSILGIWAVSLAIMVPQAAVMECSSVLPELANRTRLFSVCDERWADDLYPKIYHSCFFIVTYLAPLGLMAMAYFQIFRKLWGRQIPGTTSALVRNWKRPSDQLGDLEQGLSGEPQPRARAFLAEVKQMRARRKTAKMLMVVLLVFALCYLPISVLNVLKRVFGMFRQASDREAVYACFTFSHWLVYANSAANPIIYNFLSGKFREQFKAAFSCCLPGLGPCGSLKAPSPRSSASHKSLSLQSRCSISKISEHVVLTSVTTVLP
Method in brief: as §1

[7] = target: NPY2R (Homo sapiens, UniProt P49146); experiment: Selectivity FLIPR activity assay; format: cell-based
Method in brief: as §1

[8] = target: Adenosine A2A (Homo sapiens, UniProt P29274); experiment: Radioligand displacement; format: binding
Adenosine A2A, sequence (P29274 whole entry): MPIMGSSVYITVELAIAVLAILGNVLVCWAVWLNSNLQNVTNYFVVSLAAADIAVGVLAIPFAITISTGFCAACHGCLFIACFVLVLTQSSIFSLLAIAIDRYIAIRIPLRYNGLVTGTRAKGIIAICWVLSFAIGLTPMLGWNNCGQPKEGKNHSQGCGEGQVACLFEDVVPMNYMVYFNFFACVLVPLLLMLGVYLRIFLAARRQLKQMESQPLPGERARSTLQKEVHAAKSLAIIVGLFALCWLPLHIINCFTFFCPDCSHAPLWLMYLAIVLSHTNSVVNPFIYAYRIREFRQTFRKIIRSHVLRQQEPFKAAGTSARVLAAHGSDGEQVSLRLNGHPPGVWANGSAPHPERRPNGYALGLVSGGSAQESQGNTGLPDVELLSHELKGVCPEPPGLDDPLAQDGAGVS

[9] = target: Adrenergic β1/β2; experiment: Radioligand displacement; settings: read-out: BINDING Adrenergic β1/β2; displacement of specific radioactive ligand
[10] = target: Prostanoid EP4 (Homo sapiens, UniProt P35408); experiment: Radioligand displacement; format: binding
[11] = target: Phorobol Ester; experiment: Radioligand displacement; settings: read-out: BINDING Phorobol Ester; displacement of specific radioactive ligand
[12] = target: Nicotinic Acetylcholine α1, Bungarotoxin (Homo sapiens, UniProt P02708+P07510+Q07001); experiment: biochemical; format: binding
[13] = target: hERG channel (Homo sapiens, UniProt Q12809); experiment: in vitro hERG electrophysiology assay; format: cell-based
hERG channel, sequence (Q12809 whole entry): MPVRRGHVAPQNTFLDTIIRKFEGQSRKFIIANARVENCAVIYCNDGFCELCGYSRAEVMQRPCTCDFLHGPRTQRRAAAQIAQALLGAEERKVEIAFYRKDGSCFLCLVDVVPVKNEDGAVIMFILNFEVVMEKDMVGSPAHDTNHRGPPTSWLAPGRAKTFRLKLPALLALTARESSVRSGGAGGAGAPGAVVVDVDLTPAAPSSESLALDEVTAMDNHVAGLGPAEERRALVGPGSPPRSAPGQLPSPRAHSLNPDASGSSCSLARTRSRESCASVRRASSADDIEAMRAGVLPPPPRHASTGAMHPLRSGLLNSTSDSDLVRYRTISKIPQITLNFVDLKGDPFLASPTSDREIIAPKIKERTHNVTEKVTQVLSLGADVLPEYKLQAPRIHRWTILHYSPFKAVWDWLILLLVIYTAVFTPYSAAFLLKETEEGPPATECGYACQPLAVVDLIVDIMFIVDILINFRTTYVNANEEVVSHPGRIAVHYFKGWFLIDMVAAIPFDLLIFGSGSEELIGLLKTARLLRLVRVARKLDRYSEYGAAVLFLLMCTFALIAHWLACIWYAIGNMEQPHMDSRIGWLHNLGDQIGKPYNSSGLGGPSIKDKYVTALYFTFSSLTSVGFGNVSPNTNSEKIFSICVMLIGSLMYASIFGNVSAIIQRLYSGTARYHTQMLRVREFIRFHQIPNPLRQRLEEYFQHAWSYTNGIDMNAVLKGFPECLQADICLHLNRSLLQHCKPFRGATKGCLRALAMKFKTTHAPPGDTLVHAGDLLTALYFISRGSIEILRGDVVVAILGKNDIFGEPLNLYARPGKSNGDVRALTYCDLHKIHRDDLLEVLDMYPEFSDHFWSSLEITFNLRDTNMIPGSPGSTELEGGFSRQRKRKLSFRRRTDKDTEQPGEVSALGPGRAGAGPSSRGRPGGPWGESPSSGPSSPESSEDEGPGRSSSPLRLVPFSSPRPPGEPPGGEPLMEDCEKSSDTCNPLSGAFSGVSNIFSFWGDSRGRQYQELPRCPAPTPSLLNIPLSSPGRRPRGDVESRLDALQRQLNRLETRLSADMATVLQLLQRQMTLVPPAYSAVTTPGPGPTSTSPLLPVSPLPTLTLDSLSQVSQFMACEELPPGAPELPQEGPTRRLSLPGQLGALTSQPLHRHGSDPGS

[14] = target: Opiate κ (KOR) (Homo sapiens, UniProt P41145); experiment: Selectivity FLIPR activity assay; format: cell-based
Method in brief: as §1

[15] = target: GPR103 (Homo sapiens, UniProt Q96P65); experiment: Radioligand displacement; format: binding
GPR103, sequence (Q96P65 whole entry, species assumed): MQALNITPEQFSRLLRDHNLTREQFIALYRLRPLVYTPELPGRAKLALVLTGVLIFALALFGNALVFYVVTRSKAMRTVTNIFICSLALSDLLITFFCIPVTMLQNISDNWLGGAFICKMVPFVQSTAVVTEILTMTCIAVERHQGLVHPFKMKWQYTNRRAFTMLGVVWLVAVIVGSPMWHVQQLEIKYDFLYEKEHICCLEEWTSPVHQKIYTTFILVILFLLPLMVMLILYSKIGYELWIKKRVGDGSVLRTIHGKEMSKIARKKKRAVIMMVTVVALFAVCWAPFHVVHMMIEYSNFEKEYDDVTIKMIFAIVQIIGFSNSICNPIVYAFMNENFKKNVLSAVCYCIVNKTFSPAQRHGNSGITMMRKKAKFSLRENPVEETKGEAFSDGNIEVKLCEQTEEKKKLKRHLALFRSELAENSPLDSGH

[16] = test system: Sprague-Dawley rats; experiment: Spontaneous locomotor activity; format: in vivo, rat
Method in brief: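 Cannulated male Sprague-Dawley rats were acclimatized 60 min to a novel home cage, removed, given vehicle or 5 nmole test compound i.c.v., and returned at once. An infrared beam monitor (4 × 8 frame) recorded 60 min. Beam breaks changing location counted as ambulatory; all others as non-ambulatory fine movement. n=10.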

[17] = target: T1, rat MCH1 receptor (Rattus norvegicus, UniProt P97639); experiment: MCH-induced Ca2+ mobilization; format: cell-based
T1 sequence (P97639 whole entry): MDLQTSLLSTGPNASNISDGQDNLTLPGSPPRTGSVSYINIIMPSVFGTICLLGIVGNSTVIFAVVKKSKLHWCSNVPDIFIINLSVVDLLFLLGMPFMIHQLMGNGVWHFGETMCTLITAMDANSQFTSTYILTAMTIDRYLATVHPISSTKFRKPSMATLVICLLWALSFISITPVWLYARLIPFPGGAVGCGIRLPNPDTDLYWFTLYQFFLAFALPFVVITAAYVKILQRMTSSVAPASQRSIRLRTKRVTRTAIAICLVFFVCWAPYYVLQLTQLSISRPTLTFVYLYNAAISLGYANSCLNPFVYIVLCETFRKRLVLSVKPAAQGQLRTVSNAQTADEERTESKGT

[18] = Pharmacokinetics in rats after intravenous administration; format: in vivo; settings: rat, plasma, 5 mg/kg
[19] = target: Muscarinic M3 (Homo sapiens, UniProt P20309); experiment: Radioligand displacement; format: binding
Muscarinic M3, sequence (P20309 whole entry): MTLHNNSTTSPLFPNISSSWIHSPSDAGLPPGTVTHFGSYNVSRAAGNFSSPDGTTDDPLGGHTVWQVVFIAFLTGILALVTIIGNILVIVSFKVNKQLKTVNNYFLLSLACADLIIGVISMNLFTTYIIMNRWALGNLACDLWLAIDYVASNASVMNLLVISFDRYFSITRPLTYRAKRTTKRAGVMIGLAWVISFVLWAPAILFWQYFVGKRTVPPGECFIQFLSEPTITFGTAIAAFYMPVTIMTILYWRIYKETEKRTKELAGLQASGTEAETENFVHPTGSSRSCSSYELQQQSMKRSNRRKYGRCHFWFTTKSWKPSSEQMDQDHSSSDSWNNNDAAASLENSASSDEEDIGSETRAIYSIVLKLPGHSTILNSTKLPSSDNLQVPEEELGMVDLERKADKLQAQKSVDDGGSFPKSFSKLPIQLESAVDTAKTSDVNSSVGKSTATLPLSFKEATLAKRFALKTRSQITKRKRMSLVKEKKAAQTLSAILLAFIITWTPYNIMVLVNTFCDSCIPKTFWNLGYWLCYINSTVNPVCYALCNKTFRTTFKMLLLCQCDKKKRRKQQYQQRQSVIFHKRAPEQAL

[20] = target: Opiate μ (OP3, MOP) (Homo sapiens, UniProt P35372); experiment: Radioligand displacement; format: binding
[21] = target: Rolipram; experiment: Radioligand displacement; settings: read-out: BINDING Rolipram; displacement of specific radioactive ligand
[22] = target: Dopamine D2s (Homo sapiens, UniProt P14416); experiment: Radioligand displacement; format: binding
Dopamine D2s, sequence (P14416 1-414 isoform P14416-2): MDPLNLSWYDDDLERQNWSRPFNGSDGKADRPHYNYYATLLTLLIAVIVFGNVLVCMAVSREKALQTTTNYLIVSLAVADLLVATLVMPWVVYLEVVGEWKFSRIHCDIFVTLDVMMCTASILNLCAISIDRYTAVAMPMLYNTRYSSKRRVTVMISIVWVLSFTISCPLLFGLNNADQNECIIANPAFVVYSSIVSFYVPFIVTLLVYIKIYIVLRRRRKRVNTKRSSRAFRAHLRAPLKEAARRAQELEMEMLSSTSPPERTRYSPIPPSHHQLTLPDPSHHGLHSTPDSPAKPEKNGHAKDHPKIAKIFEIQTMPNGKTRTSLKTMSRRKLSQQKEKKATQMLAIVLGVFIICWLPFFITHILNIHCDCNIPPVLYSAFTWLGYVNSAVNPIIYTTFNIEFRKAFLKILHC

[23] = target: T1, rat MCH1 receptor; format: binding
[24] = target: Transporter, Norepinephrine (NET) (Homo sapiens, UniProt P23975); experiment: Radioligand displacement; format: binding
[25] = target: GPR10 (Homo sapiens, UniProt P49683); experiment: Selectivity FLIPR activity assay; format: cell-based
Method in brief: as §1

[26] = target: Dopamine D1 (Homo sapiens, UniProt P21728); experiment: Radioligand displacement; format: binding
[27] = target: Histamine H1 (Homo sapiens, UniProt P35367); experiment: Radioligand displacement; format: binding
Histamine H1, sequence (P35367 whole entry): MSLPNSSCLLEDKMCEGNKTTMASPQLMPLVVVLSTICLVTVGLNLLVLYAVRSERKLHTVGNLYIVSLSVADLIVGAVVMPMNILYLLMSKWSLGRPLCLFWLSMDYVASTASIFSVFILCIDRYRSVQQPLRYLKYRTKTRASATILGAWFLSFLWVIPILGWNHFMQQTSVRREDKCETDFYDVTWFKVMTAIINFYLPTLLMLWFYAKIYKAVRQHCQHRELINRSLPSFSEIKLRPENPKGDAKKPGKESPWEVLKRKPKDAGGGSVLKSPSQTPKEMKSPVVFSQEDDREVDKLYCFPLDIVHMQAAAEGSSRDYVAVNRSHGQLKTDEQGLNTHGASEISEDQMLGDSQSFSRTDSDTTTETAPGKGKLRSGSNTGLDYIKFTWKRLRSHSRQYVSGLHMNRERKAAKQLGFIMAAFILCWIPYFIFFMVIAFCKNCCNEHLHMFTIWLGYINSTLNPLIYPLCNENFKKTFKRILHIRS

With [Cl-].[Li+] [LiCl, Lithium chloride, reference compound] the taste aversion effect ([1]; 300 mg/kg, i.p., positive control, P<0.01 vs. vehicle group) was “robust taste aversion effect”.
With CSCC[C@@H]1NC(=O)[C@@H](NC(=O)[C@H](CCCNC(=N)N)NC(=O)[C@H](CC(C)C)NC(=O)[C@H](CCSC)NC(=O)[C@H](CC(=O)O)NC(=O)[C@H](Cc2ccccc2)NC(=O)[C@@H](N)CC(=O)O)CSSC[C@@H](C(=O)N[C@@H](Cc2c[nH]c3ccccc23)C(=O)N[C@@H](CCC(N)=O)C(=O)N[C@H](C(=O)O)C(C)C)NC(=O)[C@@H]2CCCN2C(=O)[C@H](CCCNC(=N)N)NC(=O)[C@H](Cc2ccc(O)cc2)NC(=O)[C@H](C(C)C)NC(=O)[C@H](CCCNC(=N)N)NC(=O)CNC(=O)[C@H](CC(C)C)NC1=O [MCH, Melanin-concentrating hormone] the “feeding after intracerebroventricular injection” value [2] was “induced rapid and robust feeding”.
For C[C@@H](CNCc1ccccc1)N1C[C@H](CCCNC(=N)N)N(CCc2cccc(F)c2)C1=S [TPI 1361-17, N-(3-{(4S)-1-[(1S)-2-(benzylamino)-1-methylethyl]-3-[2-(3-fluorophenyl)ethyl]-2-thioxoimidazolidin-4-yl}propyl)guanidine], the “selectivity for MCH1 receptor compared to human MCH2 receptor” value [3] was “more than 1,000 fold”, the IC50 [4] was greater than 1000 nM and the IC50 [5] was greater than 1000 nM. The “selectivity for MCH1 receptor compared to orexin 1R” value [6] was “more than 1,000 fold”, the “selectivity for MCH1 receptor compared to neuropeptide Y2” value [7] was “more than 1,000 fold” and the IC50 [8] was greater than 1000 nM. The IC50 [9] was greater than 1000 nM, the IC50 [10] was greater than 1000 nM and the IC50 [11] was greater than 1000 nM. The IC50 [12] was greater than 1000 nM, the “aversive effect in taste aversion test” value ([1]; 10 nmole, i.c.v., saccharin preference) was “did not result in any aversive effect” and the IC50 [13] was greater than 10000 nM. The “activity in a hERG channel assay” value ([13]; result in words) was “not show activity; also recorded: no activity was detected”, the “selectivity for MCH1 receptor compared to kappa opioid receptors” value [14] was “more than 1,000 fold” and the IC50 [15] was greater than 1000 nM. For the same compound, the “ambulatory and non-ambulatory movements vs vehicle” value ([16]; five nmole i.c.v., monitored for 60 minutes) was “no significant differences”, the “detectable changes in movement” value ([16]; five or one nmole i.c.v.) was “did not exhibit any detectable changes in movement” and the “pA2 (Schild regression)” value ([17]; MCH dose response curves with increasing concentrations of antagonist) was 9.43. For the same compound, the “effect on basal Ca2+ level by itself” value ([17]; compound alone, no MCH) was “did not change the basal Ca^2+ level”, the Schild regression slope ([17]; r^2 = 0.975) was 1.085 ± 0.010 and the Tmax [18] was 4.98 min. For the same compound, the AUC(0-inf) ([18]; AUC0-∞ (mean value), intravenous, mean) was 2440 ng·h/mL, the half-life ([18]; plasma elimination half-life (mean value), intravenous, mean) was 2.7 h and the IC50 [19] was greater than 1000 nM. It also gave an IC50 [20] greater than 1000 nM, an IC50 [21] greater than 1000 nM and an IC50 [22] greater than 1000 nM. For the same compound, the IC50 [23] was 31.8 ± 8.66 nM, the “displacement of the binding of [125I] MCH” value ([23]; rat MCH1 receptor membranes) was “completely displaced” and the IC50 [24] was greater than 1000 nM. The “selectivity for MCH1 receptor compared to prolactin releasing peptide receptor” value [25] was “more than 1,000 fold”, the IC50 [26] was greater than 1000 nM and the IC50 [27] was greater than 1000 nM.

Reference: article PMC2633472 (European journal of pharmacology, 2008)
